Measurements as given in PubChem BioAssay AID720543 (The Scripps Research Institute Molecular Screening Center, 2013).
In all, about 370,000 compounds went through this assay and about 2,000 (0.54%) were called active.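 How the source made its calls: active means inhibition exceeding the mean over every tested compound plus 3 SD (cut at about 30% in these data); inactive means the rest.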 Shown is part of a subset that was picked to be rich in actives.

Each compound was assayed against (Lyso)-N-acylphosphatidylethanolamine lipase (Mus musculus) (UniProt Q8VD66) (assay: mouse ABHD4 hydrolase activity blockers – biochemical, fluorescence polarization, primary screen (AID 720543;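 further: 0% = plate median of compound wells and 100% = S159A mutant with DMSO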)). Conditions: purified mABHD4, FP-Rh probe fluorescence polarization; at 8.92 µM; stronger effect = higher value.
(Lyso)-N-acylphosphatidylethanolamine lipase (Mus musculus), sequence (Q8VD66 whole entry, looked up): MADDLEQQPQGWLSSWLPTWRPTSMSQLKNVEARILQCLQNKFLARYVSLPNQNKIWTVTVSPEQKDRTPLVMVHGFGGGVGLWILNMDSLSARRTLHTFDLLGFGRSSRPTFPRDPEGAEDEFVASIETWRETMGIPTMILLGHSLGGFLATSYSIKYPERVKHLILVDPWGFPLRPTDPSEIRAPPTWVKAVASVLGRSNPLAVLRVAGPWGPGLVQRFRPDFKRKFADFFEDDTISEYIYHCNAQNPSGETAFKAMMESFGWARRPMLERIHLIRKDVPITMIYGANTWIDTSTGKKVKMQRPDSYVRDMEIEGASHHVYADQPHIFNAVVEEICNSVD
Outline: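 Assay system: mABHD4 protein; medium: HEPES pH 7.0, NaCl, Pluronic buffer; dosing: 8.92 µM, single dose; schedule: 45 min + 60 min at 25 °C; signal: FP readout, ex 525 nm / em 598 nm; read-out: normalized percent inhibition of probe labeling; repeats: single replicate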

inhibition, inactive:
O=c1c2ccccc2ccc2ccc(P(=O)(O)O)cc12 12%, Oc1c(Cl)cc(Cl)c(Cl)c1Cc1c(O)c(Cl)cc(Cl)c1Cl -117%, COC(=O)c1cccc(Cn2ccc3ccc(-c4ccc5ccn(C(=O)C6CCCCC6)c5c4)cc32)c1 3.18%, COC(=O)c1c(-c2ccc(OC)cc2)c2c(c3c4cc(OC)ccc4n(S(=O)(=O)c4ccc(F)cc4)c13)C(=O)N(C)C2 -0.06%, O=c1cnnc(Nc2ccccc2)[nH]1 4.6%, O=C(Nc1cc(Cl)cc(Cl)c1)OCCN1CCCC12CCC(c1ccccc1)CC2 (configuration not stated) 2.15%, O=C(OCc1ccccc1F)c1ccc2c(c1)OCCO2 1.07%, CC1CCCN(S(=O)(=O)c2ccc(-c3ccc(=O)[nH]n3)o2)C1 (configuration not stated) -2.46%, CCC(=O)c1c(CC)c2n3c1=CC[C@H]3CC(Br)C=2 (some centres not stated) 3.54%, CCOC(=O)C1(S(=O)(=O)c2ccc(Cl)cc2)CCN(Cc2ccccc2)CC1 -3.97%, CCc1c(C)nc2c(OC)cccc2c1Cl 0.48%, CCOc1ccccc1C(=O)N1CCC[C@@H]1C(=O)N1CCC[C@H]1C(=O)NCc1ccccc1 1.14%, COC(=O)c1cccc(Cn2ccc3ccc(-c4ccc5ccn(C(=O)c6ccccc6C)c5c4)cc32)c1 1.96%, CC1=C(C/C=C(\C)CCCC(C)CCCC(C)CCCC(C)C)C(=O)c2ccccc2C1=O (configuration not stated) -0.54%, CCOc1ccc(Oc2c(Cl)cnn(-c3ccc(C)cc3)c2=O)cc1 5.6%, CN(C)S(=O)(=O)c1cccc(C(=O)N/N=C\c2ccco2)c1 5.39%, CCOc1ccc(/C(O)=C2\C(=O)C(=O)N(c3ccc(OC)cc3)C2c2ccccc2[N+](=O)[O-])cc1 (configuration not stated) 5.37%, O=C(COC(=O)c1ncc(Cl)c(Cl)c1Cl)NC1CCS(=O)(=O)C1 (configuration not stated) 2.44%, O=C(OCc1ccccc1)N1CCC2CC1c1cc(N3CCN(S(=O)(=O)c4cc(Cl)cc(Cl)c4)CC3)ccc12 (configuration not stated) 2.29%, CCOC(=O)C1CCN(C(=O)c2oc3ccc(S(=O)(=O)N4CCCCCC4)cc3c2C)CC1 6.37%, O=C(NCc1ccccc1)[C@@H]1CCCN1C(=O)[C@@H](NS(=O)(=O)c1ccc(F)cc1F)C1CCCCC1 -7.63%, O=C1c2ccccc2C(=O)C1C(=O)C1CC1 10.5%, O=C(CSc1nc2c(c(=O)[nH]1)CCCC2)N1CCCCC1 0.85%, O=C(Nn1c(SCc2ccc([N+](=O)[O-])cc2)nc2ccccc2c1=O)c1ccc(F)cc1 -52.4%, CC1CCN(c2ccc(S(=O)(=O)Nc3cc(C(=O)O)cc(C(=O)O)c3)cc2[N+](=O)[O-])CC1 -0.48%, COc1ccccc1Cc1c(-c2ccc(Cl)cc2)nc2ccc(Cl)cn12 -4.24%, Cc1cccc(NC(=O)C[C@H]2CC[C@H]3[C@@H](COc4ccc(NC(=O)Nc5ccccc5)cc4C(=O)N3C)O2)c1 7.9%, CSc1nc2sc3c(c2c(=O)[nH]1)CCc1ccccc1-3 4.16%, O=C(CSc1nc2ccccc2n1Cc1ccccc1Cl)N/N=C\c1c[nH]c2ccccc12 -14.1%, COC(=O)C(C)N(C#N)c1nc(C)nc(C)n1 (configuration not stated) -1.89%, COc1cc(NC(=S)NNC(=O)CC(C)C)c(OC)cc1Cl 1.23%

inhibition, active:
Nc1ccc(Nc2ccccc2)cc1 46.5%, Cc1coc2c(O)cc3c(c12)OC1(N2CCCCC2)C(=O)NCCCC31 (configuration not stated) 35.3%, O=[N+]([O-])c1cc(Br)c(O)c(/C=N/Nc2nc3ccccc3s2)c1 38.8%, O=C1C=CC(=O)N1c1ccc(N2CCCCC2)cc1 40.5%, Cc1cc2ccccc2n1CCNC(=O)COc1ccc2ccccc2c1 40.9%, O=C(NNc1c2ccccc2nc2ccccc12)c1cc2ccccc2cc1O 31.3%, COCCOC(=O)c1sc(=S)n(CCOC)c1N 52.1%, CC[C@@H]1Cc2cc(O)ccc2C2=C1c1ccc(O)cc1C[C@H]2CC 35.5%, CNC(=S)NNC(=O)c1oc2nc(-c3ccccc3)cc(-c3ccco3)c2c1N 37.3%, c1ccc2sc(NN=C3CCCC3)nc2c1 37.2%, Cc1ccc(S(=O)(=O)/N=C2\C=C(NS(=O)(=O)c3ccc(C)cc3)C(=O)c3ccccc32)cc1 40.1%
